In ChEMBL document CHEMBL1155366, “Synthesis of novel ageladine A analogs showing more potent matrix metalloproteinase (MMP)-12 inhibitory activity than the natural product” (Bioorg Med Chem Lett, 2009):

Molecular target: Macrophage metalloelastase (Homo sapiens, UniProt P39900)
Assay: Inhibition of human MMP12 catalytic domain
Procedure, shortened: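 Human MMP-12 catalytic domain (residues 84-255) in 50 mM Tris pH 7.5, 0.05% Brij-35, 10 mM CaCl₂, 1 mM DTNB. Preincubated with inhibitor in DMSO for 20 min at RT. The chromogenic thiopeptolide substrate (1 mM stock) was then added and the mix incubated 30–80 min at 37 °C. Reaction stopped with 0.2 M EDTA (pH 8.0); color read at 405 nm.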

Chain of Macrophage metalloelastase (P39900 whole entry, the tested form may be a part): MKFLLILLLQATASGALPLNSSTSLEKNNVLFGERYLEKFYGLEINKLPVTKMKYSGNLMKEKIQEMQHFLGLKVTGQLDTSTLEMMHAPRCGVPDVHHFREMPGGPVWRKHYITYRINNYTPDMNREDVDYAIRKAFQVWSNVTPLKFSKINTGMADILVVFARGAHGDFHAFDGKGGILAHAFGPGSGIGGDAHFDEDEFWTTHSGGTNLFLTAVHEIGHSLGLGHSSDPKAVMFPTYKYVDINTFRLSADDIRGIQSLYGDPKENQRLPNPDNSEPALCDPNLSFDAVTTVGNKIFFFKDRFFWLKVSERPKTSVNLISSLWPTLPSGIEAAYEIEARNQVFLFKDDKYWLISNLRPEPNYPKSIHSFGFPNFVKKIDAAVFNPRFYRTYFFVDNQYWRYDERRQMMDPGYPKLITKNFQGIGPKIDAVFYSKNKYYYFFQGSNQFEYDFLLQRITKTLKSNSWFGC

Row | Compound | IC50
1 | Nc1nc2c(-c3cc(Br)c[nH]3)nccc2[nH]1 | > 100 µM
2 | Nc1nc2c(-c3ccc(Br)[nH]3)nccc2[nH]1 | > 100 µM
3 | Nc1nc2c(-c3cc(Br)c(-c4ccc(-c5ccccc5)cc4)[nH]3)nccc2[nH]1 | > 100 µM
4 | Nc1nc2c(-c3cc(Br)c(Cl)[nH]3)nccc2[nH]1 | 2.02 µM
5 | Nc1nc2c(-c3cc(Br)c(-c4cccc(-c5ccccc5)c4)[nH]3)nccc2[nH]1 | > 100 µM
6 | Nc1nc2c(-c3cc(Cl)c(Cl)[nH]3)nccc2[nH]1 | 5.02 µM
7 | Nc1nc2c(-c3cc(CCc4ccccc4)c(Br)[nH]3)nccc2[nH]1 | 10.2 µM
8 | Nc1nc2c(-c3[nH]c(Br)c(CCc4ccc(C(F)(F)F)cc4)c3Br)nccc2[nH]1 | > 100 µM
9 | Nc1nc2c(-c3[nH]c(Br)c(CCc4cccc(C(F)(F)F)c4)c3Br)nccc2[nH]1 | > 100 µM
10 | Nc1nc2c(-c3[nH]c(Br)c(Cc4ccccc4)c3Br)nccc2[nH]1 | > 100 µM
11 | Nc1nc2c(-c3[nH]c(Br)c(CCc4ccccc4C(F)(F)F)c3Br)nccc2[nH]1 | > 100 µM
12 | Cc1c(Br)[nH]c(-c2nccc3[nH]c(N)nc23)c1Br | 5.02 µM
13 | Cc1[nH]c(-c2nccc3[nH]c(N)nc23)cc1Br | > 100 µM
14 | Nc1nc2c(-c3[nH]c(Br)c(Br)c3Br)nccc2[nH]1 | 1.24 µM
15 | Nc1nc2c(-c3cc(CCCc4ccccc4)c(Br)[nH]3)nccc2[nH]1 | > 100 µM

Further lines, results first:

Row | IC50 | Compound
16 | > 100 µM | Cc1cc(-c2nccc3[nH]c(N)nc23)[nH]c1Br
17 | 18.7 µM | Nc1nc2c(-c3cc(-c4ccccc4)c(Br)[nH]3)nccc2[nH]1
18 | > 100 µM | Nc1nc2c(-c3cc(Br)c(-c4ccccc4)[nH]3)nccc2[nH]1
19 | 2.99 µM | Nc1nc2c(-c3[nH]c(Br)c(CCc4ccccc4)c3Br)nccc2[nH]1
20 | > 100 µM | Cc1[nH]c(-c2nccc3[nH]c(N)nc23)c(Br)c1Br
21 | > 100 µM | Nc1nc2c(-c3cc(Cc4ccccc4)c(Br)[nH]3)nccc2[nH]1
22 | > 100 µM | Nc1nc2c(-c3[nH]c(Br)c(Br)c3CCc3ccccc3)nccc2[nH]1
23 | > 100 µM | Nc1nc2c(-c3[nH]c(Br)c(CCCc4ccccc4)c3Br)nccc2[nH]1
